High-throughput results (PubChem)
The list is not random: actives were taken first. Their share in the collection is about 6.1%.
hDAT+cocaine = changed human dopamine transporter uptake under cocaine IC80. Q01959. LLC-PK1 hDAT cells, [14C]-dopamine uptake with cocaine IC80; actives deviate in either direction. B-score at 10 µM. hit rate 1.3% among 110,000. AID 449768;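 active means Z score or B-score, a plate-position-corrected score, falls beyond the plate's 99.7% confidence bounds, in either direction; inactive means both scores lie inside the 99.7% bounds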
Target sequence (Q01959 whole entry, looked up): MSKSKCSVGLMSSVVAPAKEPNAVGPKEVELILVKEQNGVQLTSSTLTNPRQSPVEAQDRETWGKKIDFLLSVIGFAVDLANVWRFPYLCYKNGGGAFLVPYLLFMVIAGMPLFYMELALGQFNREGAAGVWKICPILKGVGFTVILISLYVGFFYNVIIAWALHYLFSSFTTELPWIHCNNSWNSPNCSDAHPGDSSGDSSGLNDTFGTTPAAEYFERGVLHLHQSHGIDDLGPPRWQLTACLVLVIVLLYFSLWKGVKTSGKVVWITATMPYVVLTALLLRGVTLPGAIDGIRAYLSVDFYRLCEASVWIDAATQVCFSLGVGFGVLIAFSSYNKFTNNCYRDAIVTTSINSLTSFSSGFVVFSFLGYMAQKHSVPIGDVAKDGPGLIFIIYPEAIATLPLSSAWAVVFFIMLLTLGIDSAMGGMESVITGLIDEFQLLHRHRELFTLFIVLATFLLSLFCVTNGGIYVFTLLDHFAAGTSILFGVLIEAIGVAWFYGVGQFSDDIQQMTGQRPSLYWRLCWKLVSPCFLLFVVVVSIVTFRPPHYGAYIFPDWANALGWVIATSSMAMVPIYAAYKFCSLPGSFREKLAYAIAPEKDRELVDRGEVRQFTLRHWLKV
WT yeast gro inh = growth inhibition of WT yeast, mitochondrial fusion screen | hit rate 2.1% among 190,000 | mitochondrial fusion phenotypic screen, WT strain | AID 1362 | inhibition, % at 10 µM; in the data active means inhibition above about 58%; tested in S. cerevisiae
RAM inhibit = inhibitors of the yeast RAM network; S. cerevisiae dse1pr::URA3 reporter, 5-FOA growth OD615, 2 d; analog-sensitive cbk1-as2 kinase mutant strain; inhibition, % at 50 µM; hit rate 1.8% among 190,000;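 active means inhibition above a set limit, 3 SD over mean compound inhibition, cut at about 8.4% in these data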;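 further: inhibition rescues growth on 5-FOA so higher OD means more RAM inhibition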
Measles CPE = protection of cells from measles virus. Measles virus-infected cells, CPE protection, absorbance. protection (pct of control), % at 4 µM. hit rate 1.5% among 140,000. AID 841; in the data active means protection mostly above about 24%, no sharp cut-off; inactive means mostly below about 26%
BB579 growth dn = chemicals that inhibit yeast BB579 growth in restrictive medium (lifespan-shortening candidates); hit rate 0.51% among 140,000; S. cerevisiae BB579 growth, OD615, 48 h; inhibition, % at 10 µM; AID 804;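 active means inhibition above a set limit, 3 SD over the mean compound inhibition, cut at about 44% in these data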
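Material: Saccharomyces cerevisiae DeaD strain BB579, replicative lifespan model yeast; buffer or medium: CSMM-D restrictive synthetic medium containing dextrose (glucose); compound: 10 µM single dose, DMSO 0.25%; timing: 48 h compound exposure at 30 °C after 4 h preincubation; signal: turbidity as optical density at 615 nm; benchmarks: positive control amphotericin B 10 µg/mL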
Yeast life ext = yeast lifespan extension; S. cerevisiae growth with nicotinamide, OD615; deaD strain in restrictive glucose medium; inhibition of the nicotinamide effect, % at 10 µM; hit rate 0.68% among 130,000; AID 775;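 active means inhibition above a set limit, placed 3 SD over the median of all compounds, cut at about 26% in these data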
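assay system = DeaD-strain S. cerevisiae | measured by = absorbance at 615 nm | probe or stimulus = nicotinamide 1.5 mM | buffer or medium = CSMM-D glucose medium, restrictive | times = 48 h at 30 °C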
Of the large screens only hits and unclear results are named; the others gave an inactive call.

CCOc1ccc(CNC(=S)NCc2ccc(OCC)cc2)cc1	none (no result: hDAT+cocaine)
COc1ccc(CSCCNC(=S)Nc2ccccc2)cc1Cl	WT yeast gro inh 77.0 (no result: hDAT+cocaine, Measles CPE, BB579 growth dn, Yeast life ext)
O=C(O)Cc1coc(-c2ccc(F)cc2)n1	hDAT+cocaine -8.54
Cc1ccc(S(=O)(=O)N2CCCCC2)cc1NC(=O)COC(=O)Cc1ccc(Cl)cc1	none (no result: hDAT+cocaine)
COc1ccc2cc(C#N)c(N3CCN(Cc4nnnn4CCC(C)C)CC3)nc2c1	none
COCCn1c(SCc2nnc(-c3ccccc3)o2)nc2sc3c(c2c1=O)CCC3	WT yeast gro inh 97
CCOC(=O)c1c(-c2ccc(OC)cc2)csc1NC(=O)CSc1ncnc2sccc12	Measles CPE 43.2 (no result: hDAT+cocaine)
COC(=O)c1ccccc1NC(=O)c1sc(N)nc1C	none
CCC(C)(C)n1nnnc1C(c1cc2cccc(C)c2[nH]c1=O)N1CCCC1 (stereo unspecified)	Yeast life ext 36
CNc1nc(Nc2ccc(C(C)=O)cc2)nc(OC(C(F)(F)F)C(F)(F)F)n1	hDAT+cocaine -5.9
O=C(O)c1cc2nccc(-c3ccc(F)cc3)n2n1	none (no result: hDAT+cocaine, Measles CPE, BB579 growth dn, Yeast life ext)
CCOc1ccc(NC(=O)CN2C(=O)C3CCCN3C2=O)cc1 (stereo unspecified)	none
COC(=O)c1ccccc1NC(=O)/C=C/C(=O)O	none (no result: hDAT+cocaine)
Cc1ccc2nc(NC(=O)C3CCN(S(=O)(=O)c4cccc5nsnc45)CC3)sc2c1	none (no result: hDAT+cocaine)
COC(=O)CCC(=O)Nc1cccc([N+](=O)[O-])c1	none (no result: hDAT+cocaine, Measles CPE, BB579 growth dn, Yeast life ext)
O=C(CSc1nnnn1-c1ccc(Cl)cc1)N1CCc2ccccc2C1	WT yeast gro inh 81
Cc1ccc(N=Nc2c(=O)[nH]n3c(C)cc(C)nc23)cc1	none
Cc1ccn2c(Nc3ccccc3)c(-c3ccccn3)nc2c1	WT yeast gro inh 73 (no result: hDAT+cocaine, Measles CPE, BB579 growth dn, Yeast life ext)
COCCNCC(=O)Nc1ccc(OC(F)(F)F)cc1	none (no result: hDAT+cocaine, Measles CPE, BB579 growth dn, Yeast life ext)
CC(N)C12CC3CC(C1)CC(C(C)N)(C3)C2 (stereo unspecified)	none
O=C(CCC(=O)OCC(=O)c1ccc(Cl)cc1)NC1CCCCC1	Measles CPE 64
CCc1cc(CNC(=O)CCc2nnc(Cc3cccc(C)c3)o2)on1	none (no result: hDAT+cocaine, Measles CPE, BB579 growth dn, Yeast life ext)
Cc1ccc(C2(c3ccc(C)cc3)CC2C(=O)Nc2ccc([N+](=O)[O-])cc2O)cc1 (stereo unspecified)	WT yeast gro inh 88.3
CCOC(=O)C1=C(C)N=c2sc(=C(C)C)c(=O)n2C1c1ccc(N(C)C)cc1 (stereo unspecified)	none (no result: WT yeast gro inh, RAM inhibit, Measles CPE, BB579 growth dn, Yeast life ext)
O=C1C=CC(=O)N1N(c1ccccc1)c1ccccc1	none (no result: hDAT+cocaine)
C[C@H]1CC[C@H]2C(=O)N3[C@H](c4ccccc4Br)[C@@H](C)CC[C@H]3C(=O)N2[C@@H]1c1ccccc1Br	WT yeast gro inh 69.7 (no result: hDAT+cocaine)
O=c1c(C=NCc2cccnc2)c(C(F)(F)F)[nH]n1-c1nc2ccccc2s1	none (no result: hDAT+cocaine, Measles CPE, BB579 growth dn, Yeast life ext)
Cc1nnc(SCCCN2C(=O)c3ccccc3C2=O)o1	none
CCCn1nc(NC(=O)c2ccccn2)c2cc3cc(C)ccc3nc21	RAM inhibit 9.2
Cc1ccc2nc(-c3ccccn3)c(Nc3ccccc3C)n2c1	WT yeast gro inh 76 (no result: hDAT+cocaine, Measles CPE, BB579 growth dn, Yeast life ext)
CCOc1ccc(CN2CCN(Cc3nc4c(s3)CCCC4)CC2CCO)cc1 (stereo unspecified)	none (no result: hDAT+cocaine, Measles CPE, BB579 growth dn, Yeast life ext)
Cc1ccc(S(=O)(=O)ON2C(=O)c3cccc4cccc(c34)C2=O)cc1	Yeast life ext 34 (no result: hDAT+cocaine)
C=CCNC(=O)c1onc(CSc2ccc(Cl)cc2)c1C(=O)O	none
CN(C)c1cc[n+](CC(=O)Nc2cc(C(F)(F)F)ccc2Cl)cc1	Measles CPE 64 (no result: WT yeast gro inh)
O=C1CCc2ccc(OCCCCN3CCN(c4cccc(Cl)c4Cl)CC3)cc2N1	WT yeast gro inh 83.6 (no result: RAM inhibit, Measles CPE, BB579 growth dn, Yeast life ext)
CCn1c(SCC(=O)N2CCCc3ccccc32)nc2cccnc21	none
Cc1ccc(NS(=O)(=O)c2ccc(OCC(=O)NCc3cccnc3)cc2)cc1	none (no result: hDAT+cocaine)
Cc1cc(C)cc(NC(=S)NCc2ccc3[nH]c4c(c3c2)CCCC4)c1	WT yeast gro inh 72 (no result: hDAT+cocaine)
Cc1cccc(C2CC(c3ccccc3)Nc3nc(N)nn32)c1 (stereo unspecified)	none
COC(=O)c1cc(NC(=S)Nc2cc(Cl)cc(Cl)c2)cc(C(=O)OC)c1	WT yeast gro inh 77, Yeast life ext 27 (no result: hDAT+cocaine)
O=C(NNc1cccc(Cl)c1)c1cccnc1Cl	none (no result: hDAT+cocaine)
Cc1ccc(O)c(-c2cc(C(=O)NCc3ccc4c(c3)OCO4)[nH]n2)c1	Measles CPE 29 (no result: hDAT+cocaine)
Cc1ccc2cc3cc(C(=O)NCc4ccc5c(c4)OCO5)oc3nc2c1	Measles CPE 34
CC1=C(C(=O)Nc2ccccc2)C(c2ccncc2)C(C#N)=C(SCC(=O)NC(C)C)N1 (stereo unspecified)	none
